Experimental data taken from paper PMC3082041 (Cancer Chemotherapy and Pharmacology, 2010).
Read-outs that look alike come from different tables or passages of the source.

Tests used:
[1] = test system: plasma VEGF, E-selectin, tPA, VCAM-1, PAI-1, urine VEGF; assay: Angiogenesis-related biomarkers in plasma and urine; format: in vivo, human (Japanese patients); conditions: 14 patients
[2] = test system: advanced solid tumors; assay: Antitumor effect; format: in vivo, human (Japanese patients)
Procedure, shortened: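 Tumours measured before treatment and at 4 weeks, scored by Japan Society for Cancer Therapy (WHO-based) criteria. PR: ≥50% shrinkage held ≥4 weeks. NC: <50% shrinkage or ≤25% enlargement held ≥4 weeks. PD: ≥25% enlargement or new lesions. Tumour-type-related markers measured before therapy. Patients with progression were taken off study.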

[3] = test system: tumor xenograft explants; conditions: athymic mice, many types of tumor; cited from earlier work
[4] = Urinary excretion of TSU-68; format: in vivo, human (Japanese patients); conditions: any dose level
Procedure, shortened: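 Dosing was once daily on days 1 and 29 and bid on days 2–28. Drug measured by validated HPLC-UV (LLOQ 0.1 μg/mL). Excretion expressed as percentage of dose.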

[5] = test system: Caucasian patients; conditions: cited from earlier work
[6] = Plasma pharmacokinetics of TSU-68; format: in vivo, human (Japanese patients); conditions: for AUC(0-t) / Cmax / half-life / Tmax: human, oral
[7] = test system: liver cytochrome P450, CYP1A1/2; conditions: non-clinical studies; cited from earlier work
[8] = published clinical result; cited from earlier work

For Cc1[nH]c(/C=C2\C(=O)Nc3ccccc32)c(C)c1CCC(=O)O [TSU-68, (Z)-3-[2,4-dimethyl-5-(2-oxo-1,2-dihydro-indol-3-ylidenemethyl)-1H-pyrrol-3-yl]-propionic acid], the “change of plasma VEGF, E-selectin, tPA and VCAM-1” value [1] was “not changed substantially”, the “PAI-1, increase over the baseline” value ([1]; average) was “more than 20%” and the “urine VEGF, increase over the baseline” value ([1]; average) was “more than 20%”. The “PAI-1, average after treatment” value ([1]; baseline 24.3 ± 6.7 ng/ml) was 29.5 ± 11.3 ng/mL, the “urine VEGF, average after treatment” value ([1]; baseline 96.6 ± 62.4 pg/ml) was 132.1 ± 93.6 pg/mL and the “partial or complete responses” value ([2]; 15 patients, 200-1,200 mg/m^2 bid) was “No partial or complete responses were seen”. The “patients with stable disease” value ([2]; non-small cell lung cancer 2, thymoma 1, peritoneal sarcoma 1) was “Four”, the “antitumor activity against tumor xenograft explants” value [3] was “significant antitumor activity” and the “Urinary excretion of TSU-68” value [4] was “below 1 % of dose”. For the same compound, the AUC ([5]; day 1, Caucasian patients) was 70000 ng·h/mL, the AUC ([5]; day 28, Caucasian patients) was 32000 ng·h/mL and the “time to reach Cmax” value ([6]; after the first dose, plasma) was ~ 2.5 h. It also gave an AUC(0-t) ([6]; plasma, 200 mg/m2, AUC0–t, 200 mg/m^2, Day 1, 3 patients, plasma) of 45600 ± 21000 ng·h/mL, an AUC(0-t) ([6]; plasma, 200 mg/m2, AUC0–t, 200 mg/m^2, Day 8, 3 patients, plasma) of 20600 ± 6200 ng·h/mL and an AUC(0-t) ([6]; plasma, 200 mg/m2, AUC0–t, 200 mg/m^2, Day 29, 3 patients, plasma) of 21200 ± 9500 ng·h/mL. It also gave a Cmax ([6]; plasma, 200 mg/m2, Cmax, 200 mg/m^2, Day 1, 3 patients, plasma) of 10600 ± 6040 ng/mL, a Cmax ([6]; plasma, 200 mg/m2, Cmax, 200 mg/m^2, Day 8, 3 patients, plasma) of 6670 ± 3700 ng/mL and a Cmax ([6]; plasma, 200 mg/m2, Cmax, 200 mg/m^2, Day 29, 3 patients, plasma) of 6350 ± 3780 ng/mL. The half-life ([6]; plasma, 200 mg/m2, T1/2, 200 mg/m^2, Day 1, 3 patients, plasma) was 8.03 ± 3.82 h, the half-life ([6]; plasma, 200 mg/m2, T1/2, 200 mg/m^2, Day 8, 3 patients, plasma) was 4.8 ± 2.14 h and the half-life ([6]; plasma, 200 mg/m2, T1/2, 200 mg/m^2, Day 29, 3 patients, plasma) was 3.59 ± 1.71 h. The Tmax ([6]; plasma, 200 mg/m2, Tmax, 200 mg/m^2, Day 1, 3 patients, plasma) was 2.3 ± 1.5 h, the Tmax ([6]; plasma, 200 mg/m2, Tmax, 200 mg/m^2, Day 8, 3 patients, plasma) was 1.7 ± 0.3 h and the Tmax ([6]; plasma, 200 mg/m2, Tmax, 200 mg/m^2, Day 29, 3 patients, plasma) was 1.7 ± 0.8 h. It also gave an AUC(0-t) ([6]; plasma, 400 mg/m2, AUC0–t, 400 mg/m^2, Day 1, 3 patients, plasma) of 58200 ± 16800 ng·h/mL, an AUC(0-t) ([6]; plasma, 400 mg/m2, AUC0–t, 400 mg/m^2, Day 8, 3 patients, plasma) of 25000 ± 9400 ng·h/mL and an AUC(0-t) ([6]; plasma, 400 mg/m2, AUC0–t, 400 mg/m^2, Day 29, 2 patients, plasma) of 22900 ng·h/mL. It also gave a Cmax ([6]; plasma, 400 mg/m2, Cmax, 400 mg/m^2, Day 1, 3 patients, plasma) of 11700 ± 3810 ng/mL, a Cmax ([6]; plasma, 400 mg/m2, Cmax, 400 mg/m^2, Day 8, 3 patients, plasma) of 7210 ± 1060 ng/mL and a Cmax ([6]; plasma, 400 mg/m2, Cmax, 400 mg/m^2, Day 29, 2 patients, plasma) of 6350 ng/mL. For the same compound, the half-life ([6]; plasma, 400 mg/m2, T1/2, 400 mg/m^2, Day 1, 3 patients, plasma) was 7.89 ± 4.04 h, the half-life ([6]; plasma, 400 mg/m2, T1/2, 400 mg/m^2, Day 8, 3 patients, plasma) was 3.53 ± 0.43 h and the half-life ([6]; plasma, 400 mg/m2, T1/2, 400 mg/m^2, Day 29, 2 patients, plasma) was 5.36 h. It also gave a Tmax ([6]; plasma, 400 mg/m2, Tmax, 400 mg/m^2, Day 1, 3 patients, plasma) of 2.5 ± 1.3 h, a Tmax ([6]; plasma, 400 mg/m2, Tmax, 400 mg/m^2, Day 8, 3 patients, plasma) of 1.8 ± 0.3 h and a Tmax ([6]; plasma, 400 mg/m2, Tmax, 400 mg/m^2, Day 29, 2 patients, plasma) of 1 h. It also gave an AUC(0-t) ([6]; plasma, 800 mg/m2, AUC0–t, 800 mg/m^2, Day 1, 6 patients, plasma) of 83300 ± 32700 ng·h/mL, an AUC(0-t) ([6]; plasma, 800 mg/m2, AUC0–t, 800 mg/m^2, Day 8, 5 patients, plasma) of 44600 ± 17300 ng·h/mL and an AUC(0-t) ([6]; plasma, 800 mg/m2, AUC0–t, 800 mg/m^2, Day 29, 4 patients, plasma) of 30000 ± 16700 ng·h/mL. It also gave a Cmax ([6]; plasma, 800 mg/m2, Cmax, 800 mg/m^2, Day 1, 6 patients, plasma) of 14600 ± 5650 ng/mL, a Cmax ([6]; plasma, 800 mg/m2, Cmax, 800 mg/m^2, Day 8, 5 patients, plasma) of 10600 ± 1830 ng/mL and a Cmax ([6]; plasma, 800 mg/m2, Cmax, 800 mg/m^2, Day 29, 4 patients, plasma) of 10700 ± 4690 ng/mL. The half-life ([6]; plasma, 800 mg/m2, T1/2, 800 mg/m^2, Day 1, 6 patients, plasma) was 9.93 ± 6.01 h, the half-life ([6]; plasma, 800 mg/m2, T1/2, 800 mg/m^2, Day 8, 5 patients, plasma) was 4.31 ± 2.72 h and the half-life ([6]; plasma, 800 mg/m2, T1/2, 800 mg/m^2, Day 29, 4 patients, plasma) was 4.37 ± 4.05 h. For the same compound, the Tmax ([6]; plasma, 800 mg/m2, Tmax, 800 mg/m^2, Day 1, 6 patients, plasma) was 2.8 ± 1.1 h, the Tmax ([6]; plasma, 800 mg/m2, Tmax, 800 mg/m^2, Day 8, 5 patients, plasma) was 1.5 ± 0.4 h and the Tmax ([6]; plasma, 800 mg/m2, Tmax, 800 mg/m^2, Day 29, 4 patients, plasma) was 2.1 ± 0.3 h. The Cmax ([6]; plasma, 1200 mg/m^2, Cmax, 1,200 mg/m^2, Day 1, 3 patients, plasma) was 16000 ± 1910 ng/mL, the Cmax ([6]; plasma, 1200 mg/m^2, Cmax, 1,200 mg/m^2, Day 8, 3 patients, plasma) was 8150 ± 4220 ng/mL and the Cmax ([6]; plasma, 1200 mg/m^2, Cmax, 1,200 mg/m^2, Day 29, 3 patients, plasma) was 6710 ± 884 ng/mL. The half-life ([6]; plasma, 1200 mg/m^2, T1/2, 1,200 mg/m^2, Day 1, 3 patients, plasma) was 8.33 ± 4.65 h, the half-life ([6]; plasma, 1200 mg/m^2, T1/2, 1,200 mg/m^2, Day 8, 3 patients, plasma) was 2.78 ± 0.9 h and the half-life ([6]; plasma, 1200 mg/m^2, T1/2, 1,200 mg/m^2, Day 29, 3 patients, plasma) was 4.84 ± 3.29 h. The Tmax ([6]; plasma, 1200 mg/m^2, Tmax, 1,200 mg/m^2, Day 1, 3 patients, plasma) was 2.2 ± 0.8 h, the Tmax ([6]; plasma, 1200 mg/m^2, Tmax, 1,200 mg/m^2, Day 8, 3 patients, plasma) was 1.8 ± 0.3 h and the Tmax ([6]; plasma, 1200 mg/m^2, Tmax, 1,200 mg/m^2, Day 29, 3 patients, plasma) was 1.7 ± 0.3 h. The “trough plasma level versus IC50 for VEGF and PDGF receptors cellular assay” value ([6]; steady-state exposure, 200 mg/m^2, IC50 from ref 16) was “above the IC50”, the “induction of liver cytochrome P450, CYP1A1/2” value [7] was “causes induction of liver cytochrome P450, CYP1A1/2” and the “AUC on day 56 compared with day 28” value [8] was “similar”.
